Screening data: PubChem, several laboratories
LYP inh 2: PTPN22 phosphatase inhibitors, primary screen, biochemical, DiFMUP fluorescence, 2 µM | hit rate 0.21% among 96,000 | Tyrosine-protein phosphatase non-receptor type 22 (Homo sapiens), Q9Y2R2 | recombinant LYP catalytic domain | AID 640, 2007 | inhibition, % at 2 µM;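 active = inhibition at 2 µM at or above a set limit, the screen mean plus 3 SD, cut at about 24% in these data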;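 note: 0% = DMSO with enzyme and 100% = enzyme fully blocked by orthovanadate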
Rev-RRE block: HIV-1 Rev-RRE binding inhibitors, primary screen, biochemical, FRET, protein-RNA interaction. Rev peptide-RRE RNA binding. inhibition, % at 8 µM. hit rate 0.79% among 97,000;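 active = inhibition above the screen-wide mean plus 3 SD, cut at about 35% in these data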;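 note: 0% = median DMSO wells and 100% = median Neomycin B control wells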
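Test system: Cy5-tagged RRE RNA duplex with fluorescein-tagged Rev peptide; Probe or stimulus: labelled Rev peptide; Schedule: 5 min preincubation and 15 min binding, 25 °C; Signal: FRET fluorescence readout; Evaluation: % inhibition from 671/540 nm acceptor-to-donor ratio, scaled between controls; Control set: DMSO and neomycin B.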
PLAP act: PLAP enzyme activators, biochemical, luminescence, HTS; Alkaline phosphatase, placental type (Homo sapiens), P05187; AID 696, 2007; hit rate 1.2% among 96,000; purified PLAP enzyme, luminescent substrate read-out; hits give high values; activation fold at 20 µM; in the data active = activation fold above about 2
PTPN22 act: LYP phosphatase activators, primary screen, biochemical, DiFMUP fluorescence, 2 µM; activation, % at 2 µM; recombinant LYP; 0 = plate median, 100 = signal doubled; Tyrosine-protein phosphatase non-receptor type 22 (Homo sapiens), Q9Y2R2; hit rate 0.11% among 96,000;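 active = activation at 2 µM above a set limit, the mean plus 5 SD, cut at about 37% in these data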
Plk1 PBD FP: Plk1 polo box domain binding inhibitors, primary screen, biochemical, fluorescence polarization | Serine/threonine-protein kinase PLK1 (Homo sapiens), P53350 | hit rate 0.13% among 97,000 | Plk1 PBD phosphopeptide binding | inhibition, %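 (tested at about 20 µM)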; in the data active = inhibition above about 34%, passing the limit was not always enough
Target sequence (P53350 whole entry, looked up, the tested form may be a part): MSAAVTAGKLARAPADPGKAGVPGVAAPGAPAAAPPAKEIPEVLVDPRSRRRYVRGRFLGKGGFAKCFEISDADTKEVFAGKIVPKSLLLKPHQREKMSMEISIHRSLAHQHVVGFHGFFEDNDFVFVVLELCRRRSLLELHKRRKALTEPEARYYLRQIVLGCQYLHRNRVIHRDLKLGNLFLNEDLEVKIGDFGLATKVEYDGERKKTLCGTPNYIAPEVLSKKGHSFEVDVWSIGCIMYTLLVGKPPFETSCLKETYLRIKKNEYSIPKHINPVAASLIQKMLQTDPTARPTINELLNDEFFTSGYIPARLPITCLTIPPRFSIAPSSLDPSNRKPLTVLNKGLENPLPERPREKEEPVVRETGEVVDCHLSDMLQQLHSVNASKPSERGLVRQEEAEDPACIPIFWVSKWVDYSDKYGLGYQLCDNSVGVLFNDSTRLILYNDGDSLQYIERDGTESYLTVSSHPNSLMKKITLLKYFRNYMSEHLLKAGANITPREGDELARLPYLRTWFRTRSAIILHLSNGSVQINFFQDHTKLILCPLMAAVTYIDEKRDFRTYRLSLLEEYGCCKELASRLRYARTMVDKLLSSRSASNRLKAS
PLK1 kinase inh: human PLK1 kinase inhibitors, primary screen, biochemical, TR-FRET. Serine/threonine-protein kinase PLK1 (Homo sapiens), P53350. inhibition, % at 10 µM. recombinant PLK1 kinase, TR-FRET peptide phosphorylation. AID 619, 2007. hit rate 0.53% among 97,000;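 active = inhibition of 50% or more in the single-concentration screen; inactive = inhibition below 50%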;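 note: 0% = DMSO max control and 100% = H-89 dihydrochloride min control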
The depositor's hits bear a star; · = no result shown; [ ] = remark or other dose. Sampled rows, rich in hits. Any-hit rate of the full collection: about 2.7%.

SMILES	LYP inh 2	Rev-RRE block	PLAP act	PTPN22 act	Plk1 PBD FP	PLK1 kinase inh
COc1ccc(-n2nnnc2SCC(N)=O)cc1	-6	7	0.8	1	0	-7
CC(C)CC1C(C#N)=C(N)SC(N)=C1C#N	-8	13	1.2	6	12	-5
CCn1c(SCC(=O)N2CCCCC2C)nnc1-c1ccc(S(=O)(=O)N2CCN(C)CC2)cc1 (stereo not given)	2	8	1.6	-1	-28	-6
CN(C)CCCNC(=O)c1ccc(CN(c2ccccc2)S(C)(=O)=O)cc1	·	·	1	·	·	·
Nc1ccc(C(=O)Nc2nc3ccccc3s2)cc1	-3	-1	0.9	1	3	-9
CCCCOc1ccc(CSc2ncn[nH]2)cc1	-10	2	2.3*	9	0	-5
COc1ccc(/C(C)=N/NC(=O)c2nc(C)cc(C)n2)cc1	-4	1	2*	6	1	-2
Cc1ccc(-c2nnn(CC(=O)N(Cc3cccs3)C(C(=O)NC3CCCCC3)c3ccco3)n2)o1 (stereo not given)	2	-1	0.7	-3	26	-6
CN1CCN(C(c2cccnc2)c2ccc3cccnc3c2O)CC1 (stereo not given)	7	1	2.5*	-10	5	5
O=S(=O)(NCC(O)COCc1ccco1)c1cccs1 (stereo not given)	·	·	1.7	·	·	·
CC(C)(C)c1ccc(-c2cc(C(=O)NNC(=O)Nc3ccccc3)c3ccccc3n2)cc1	-11	5	2.1*	9	21	-9
Cc1ccc(C)c(NC(=O)CSc2nnc(CCCCCNC(=O)OC(C)(C)C)o2)c1	3	3	1.4	-5	-14	-8
COc1ccccc1N=c1oc2cc(O)ccc2cc1C(=O)NCC1CCCO1 (stereo not given)	8	32	1.2	-7	11	-6
CCc1cc(=O)oc2cc(OCc3nn[nH]n3)ccc12	-7	2	1	6	-13	-2
N#CC1=C(N)SC(N)=C(C#N)C1CCc1ccccc1	5	79*	1.2	-2	-16	0
O=c1[nH]c(CSc2nnc(COc3ccccc3)n2-c2ccccc2)nc2ccccc12	-11	2	1.6	7	-25	2
CCCNCc1cc(OCC)c(OCC(N)=O)cc1Br	15	5	0.9	-15	-8	-6
CCN1CC=C2C(C#N)=C(N)C(C#N)(C#N)[C@H](c3cccc(OC)c3OC)[C@H]2C1	1	65*	1.3	0	-20	-13
COC(=O)Cn1c2c(c3cc(C)ccc31)CCCC2	·	·	1.3	·	·	·
Cc1cccc(C)c1NC(=O)c1cc2c(=O)c3ccccc3oc2nc1C(F)(F)F	10	17	0.9	-6	-10	-11
c1ccc(CN2CCN(c3ncnc4c3[nH]c3ccccc34)CC2)cc1	13	10	1.3	-10	7	30
CCOC(=O)N1CCC(N2Cc3cccc(C(=O)O)c3C2=O)CC1	·	·	1.2	·	·	·
Cc1nnc2ccc(N3CCC4(CC3)OCCO4)nn12	-6	6	1	0	-5	-16
Cc1ccc(NC(=S)NNC(=O)c2ccccc2OC(F)F)cc1	11	2	1.8	-8	-2	-3
CCOC(=O)N1CCN(C(=O)CCCn2c(=S)[nH]c3ccccc3c2=O)CC1	-7	0	1.4	2	3	-7
SMILES	LYP inh 2	Rev-RRE block	PLAP act	PTPN22 act	Plk1 PBD FP	PLK1 kinase inh
CCCN1C(=O)/C(=C/C=C2\N(CC)c3ccccc3C2(C)C)SC1=S	2	136*[fluorescence artefact?]	0.8	2	-224	-21
CC(C)(C)c1cc(/C=N/NC(=O)Cc2nc3ccccc3[nH]2)cc(C(C)(C)C)c1O	13	11	2*	-13	7	-6
CCCNC(=O)Nc1ccc2c(c1)nc(C)n2C	6	7	1	-3	-4	-10
COC(=O)C1=CN(CCCN2CCCC2=O)C=C(C(=O)OC)C1c1ccccc1C(F)(F)F	-6	-5	2.1*	4	4	3
COCCCNC(=O)c1cccn2c(=O)c3cc4ccccc4cc3nc12	43*	80*[fluorescence artefact?]	1.3	-42	-19	-22
COc1ccc(-c2n[nH]c(=S)n2C2CCCCC2)cc1	-5	-1	2*	4	-11	-3
O=C(Nc1nc(-c2ccccn2)cs1)c1ncc(Cl)c(Cl)c1Cl	27*	7	1	-26	-36	-4
CCC(Sc1nc2n[nH]c(C)c2c(=N)n1-c1ccc(C)c(Cl)c1)C(=O)N1CCOCC1 (stereo not given)	·	·	1.1	·	·	·
Cc1ccc(S(=O)(=O)c2cc3ccccc3oc2=Nc2ccc3c(c2)OCO3)cc1	-1	3	1	5	16	-2
c1coc(-c2nnc3sc(C4CCCCC4)nn23)c1	·	·	0.9	·	·	·
c1ccc(CNc2c3c(nc4ncnn24)CCCC3)nc1	10	10	2.5*	-10	-18	-15
N#CC1=C(N)C(C#N)(C#N)C(c2ccc[nH]2)C2CCCC=C12 (stereo not given)	4	63*	1.1	-8	-66	17
Nc1[nH]nc2nc(N3CCOCC3)nc(-c3ccccc3)c12	9	9	1.1	-9	-7	68*
CCCn1c(Nc2ccc(Cl)cc2)nc2ccccc21	38*	3	1	-35	5	-8
COc1ccc(-c2n[nH]c(C(F)(F)F)c2-c2cc3ccccc3o2)c(O)c1	-3	15	2*	0	-3	-4
Cc1cc(Cl)c(S(=O)(=O)N2CCCC2)cc1OCC(=O)NC1CCCCC1	-5	13	2*	8	-13	6
Cc1cc(C)n2nc3nc4c(cc3c2n1)CCCC4	-4	76*	1	3	18	-8
CC(=O)N(C)c1ccc(NC(=O)c2ccccc2C(=O)O)cc1	4	7	1	-5	1	-4
